Measurements published in ChEMBL document CHEMBL3525939, “Organic cation transporter-mediated renal secretion of ipratropium and tiotropium in rats and humans” (Drug Metab Dispos, 2011).

Assays:
[1] = target: T1, Solute carrier family 22 member 2 (Rattus norvegicus, UniProt Q9R0W2); assay: Binding affinity to rat Oct2 assessed as transporter-mediated drug uptake; type: ADME
T1 sequence (Q9R0W2 whole entry): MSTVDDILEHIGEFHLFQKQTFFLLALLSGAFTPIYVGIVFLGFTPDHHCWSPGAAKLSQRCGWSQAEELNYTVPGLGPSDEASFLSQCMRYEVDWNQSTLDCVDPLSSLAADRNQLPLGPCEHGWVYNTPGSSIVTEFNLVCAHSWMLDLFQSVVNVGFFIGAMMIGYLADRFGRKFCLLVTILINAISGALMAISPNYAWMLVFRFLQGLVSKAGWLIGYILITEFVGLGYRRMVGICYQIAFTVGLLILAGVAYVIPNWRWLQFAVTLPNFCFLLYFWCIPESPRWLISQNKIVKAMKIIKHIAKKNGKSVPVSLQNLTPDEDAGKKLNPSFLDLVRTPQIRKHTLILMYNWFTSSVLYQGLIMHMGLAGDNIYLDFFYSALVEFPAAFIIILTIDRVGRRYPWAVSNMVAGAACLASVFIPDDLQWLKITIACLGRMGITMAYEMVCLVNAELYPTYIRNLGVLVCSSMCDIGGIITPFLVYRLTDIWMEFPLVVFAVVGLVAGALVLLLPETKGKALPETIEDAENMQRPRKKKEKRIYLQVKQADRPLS
How it was run: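 [3H]ipratropium (10 nM) uptake into HEK293/rOct2 cells over 30 sec at pH 7.4, 37°C, in HEPES-buffered saline transport buffer. Mock-cell uptake subtracted to give transporter-mediated uptake. Cells lysed in Triton X-100, counted by liquid scintillation, normalised to protein. Km and Vmax from non-linear least-squares fit to Michaelis-Menten equation. n = 4, mean ± SEM.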

Kidney [2] = assay: Drug uptake in Wistar rat kidney slice at 10 nM at pH 7.4 at 37 degC after 1 min relative to control in presence of 1 mM imipramine; type: ADME, tissue-based; set-up: interact cpd dose 1 mM; settings: pH 7.4, 1 min, 0.01 µM
How it was run: (§1)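 Rat kidney slices incubated with [3H]ipratropium or [3H]tiotropium (10 nM) for 1 min at 37°C and pH 7.4. Each inhibitor given at 1 mM. Adhering water estimated from [14C]inulin uptake. Uptake expressed as percent of control without inhibitor. Mean ± SEM of 4 slices; significance by Student's t-test, p<0.05.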

Oct2 (Slc22a2) [3] = target: T2, Oct2 (Slc22a2) (Rattus norvegicus, UniProt Q9R0W2); assay: Drug uptake in rat Oct2 expressed HEK293 cells at 10 nM at pH 7.4 at 37 degC after 1 min relative to mock cells; type: ADME, cell-based; settings: HEK293 cells expressing rat Oct2, pH 7.4, read-out: FC
T2 sequence (Q9R0W2 whole entry): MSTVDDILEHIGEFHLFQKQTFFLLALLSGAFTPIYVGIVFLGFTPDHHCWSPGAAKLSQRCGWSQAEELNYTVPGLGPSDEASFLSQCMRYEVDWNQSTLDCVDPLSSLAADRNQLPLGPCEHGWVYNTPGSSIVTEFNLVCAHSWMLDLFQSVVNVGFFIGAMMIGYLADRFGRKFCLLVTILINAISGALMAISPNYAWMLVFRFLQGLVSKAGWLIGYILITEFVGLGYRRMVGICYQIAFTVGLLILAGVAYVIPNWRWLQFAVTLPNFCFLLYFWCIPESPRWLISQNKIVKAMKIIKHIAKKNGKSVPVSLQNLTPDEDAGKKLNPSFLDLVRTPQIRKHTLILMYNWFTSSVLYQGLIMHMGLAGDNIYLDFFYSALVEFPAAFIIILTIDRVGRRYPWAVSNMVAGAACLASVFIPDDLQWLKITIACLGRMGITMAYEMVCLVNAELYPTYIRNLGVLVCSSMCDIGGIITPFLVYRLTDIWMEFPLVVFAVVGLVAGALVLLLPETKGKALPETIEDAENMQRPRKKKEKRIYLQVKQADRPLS
How it was run: (§2)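 Transfected HEK293 cells (antibiotic-selected; DMEM with 10% FBS) plated at 1 × 10^5 cells/cm2 and used after 2 days. Uptake of [3H]ipratropium or [3H]tiotropium (10 nM) for 1 min at pH 7.4, 37°C, in HEPES-buffered saline. Cells washed ice-cold, lysed in Triton X-100, counted by scintillation, normalised to protein. Uptake compared with vector-only Mock cells. n = 4.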

Kidney [4] = assay: Drug uptake in Wistar rat kidney slice at 10 nM at pH 7.4 at 37 degC after 1 min relative to control in presence 1 mM MPP+; type: ADME, tissue-based; set-up: interact cpd dose 1 mM; settings: pH 7.4, 1 min, 0.01 µM; how it was run: as §1
Kidney [5] = assay: Drug uptake in Wistar rat kidney slice at 10 nM at pH 7.4 at 37 degC after 1 min relative to control in presence of 1 mM PAH; type: ADME, tissue-based; set-up: interact cpd dose 1 mM; settings: pH 7.4, 1 min, 0.01 µM; how it was run: as §1
Kidney [6] = assay: Drug uptake in Wistar rat kidney slice at 10 nM at pH 7.4 at 37 degC after 1 min relative to control in presence of 1 mM estrone 3-sulfate; type: ADME, tissue-based; set-up: interact cpd dose 1 mM; settings: pH 7.4, 1 min, 0.01 µM; how it was run: as §1
Kidney [7] = assay: Drug uptake in Wistar rat kidney slice at 10 nM at pH 7.4 at 37 degC after 1 min relative to control in presence of 1 mM TEA+; type: ADME, tissue-based; set-up: interact cpd dose 1 mM; settings: pH 7.4, 1 min, 0.01 µM; how it was run: as §1
Oct1 (Slc22a1) = target: T3, Oct1 (Slc22a1) (Rattus norvegicus, UniProt Q63089); assay: Drug uptake in rat Oct1 expressed HEK293 cells at 10 nM at pH 7.4 at 37 degC after 1 min relative to mock cells; type: ADME, cell-based; settings: HEK293 cells expressing rat Oct1, pH 7.4, read-out: FC; how it was run: as §2
T3 sequence (Q63089 whole entry): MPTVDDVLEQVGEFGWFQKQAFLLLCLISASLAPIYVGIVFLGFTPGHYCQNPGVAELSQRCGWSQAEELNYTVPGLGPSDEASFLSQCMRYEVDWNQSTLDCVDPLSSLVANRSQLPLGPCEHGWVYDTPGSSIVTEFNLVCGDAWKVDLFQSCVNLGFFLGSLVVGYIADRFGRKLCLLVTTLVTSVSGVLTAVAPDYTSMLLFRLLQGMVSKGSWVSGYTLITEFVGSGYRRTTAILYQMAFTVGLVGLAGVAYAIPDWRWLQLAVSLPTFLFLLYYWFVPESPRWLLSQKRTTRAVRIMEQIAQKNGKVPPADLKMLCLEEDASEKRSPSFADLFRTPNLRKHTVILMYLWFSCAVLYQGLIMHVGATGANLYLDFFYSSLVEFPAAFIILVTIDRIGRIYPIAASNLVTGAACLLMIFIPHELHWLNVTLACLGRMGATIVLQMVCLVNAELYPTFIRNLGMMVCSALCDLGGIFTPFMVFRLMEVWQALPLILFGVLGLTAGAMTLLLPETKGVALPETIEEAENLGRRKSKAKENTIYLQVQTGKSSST

Kidney [8] = assay: Drug uptake in Wistar rat kidney slice at 10 nM at pH 7.4 at 37 degC after 1 min relative to control in presence of ipratropium; type: ADME, tissue-based; settings: pH 7.4, 1 min, 0.01 µM; how it was run: as §1
OCT2 (SLC22A2) [9] = target: T4, OCT2 (SLC22A2) (Homo sapiens, UniProt O15244); assay: Drug uptake in human Oct2 expressed HEK293 cells at 10 nM at pH 7.4 at 37 degC after 1 min relative to mock cells; type: ADME, cell-based; settings: HEK293 cells expressing human Oct2, pH 7.4, read-out: FC; how it was run: as §2
T4 sequence (O15244 whole entry): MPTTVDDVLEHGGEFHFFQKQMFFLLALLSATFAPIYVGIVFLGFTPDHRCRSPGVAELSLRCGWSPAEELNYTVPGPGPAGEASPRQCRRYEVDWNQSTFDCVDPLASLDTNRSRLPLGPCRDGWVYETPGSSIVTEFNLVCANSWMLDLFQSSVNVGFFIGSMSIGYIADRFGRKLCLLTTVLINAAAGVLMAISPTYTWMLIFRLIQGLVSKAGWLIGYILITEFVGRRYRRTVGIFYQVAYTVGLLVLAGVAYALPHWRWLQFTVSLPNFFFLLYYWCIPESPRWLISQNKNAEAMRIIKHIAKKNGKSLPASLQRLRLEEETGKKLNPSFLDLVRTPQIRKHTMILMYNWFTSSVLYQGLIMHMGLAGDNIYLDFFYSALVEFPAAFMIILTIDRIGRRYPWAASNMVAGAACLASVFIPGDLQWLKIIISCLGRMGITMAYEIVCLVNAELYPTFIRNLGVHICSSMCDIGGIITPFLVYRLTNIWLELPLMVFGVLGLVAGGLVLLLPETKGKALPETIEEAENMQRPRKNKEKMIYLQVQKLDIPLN

Kidney [10] = assay: Drug uptake in Wistar rat kidney slice at 10 nM at pH 7.4 at 37 degC after 1 min; type: ADME, tissue-based; settings: pH 7.4, 1 min, 0.01 µM; how it was run: as §1
Kidney [11] = assay: Drug uptake in Wistar rat kidney slice at 10 nM at pH 7.4 at 37 degC after 1 min relative to control in presence of 1 mM quinidine; type: ADME, tissue-based; set-up: interact cpd dose 1 mM; settings: pH 7.4, 1 min, 0.01 µM; how it was run: as §1
Kidney [12] = assay: Drug uptake in Wistar rat kidney slice at 10 nM at pH 7.4 at 37 degC after 1 min relative to control in presence of 1 mM cimetidine; type: ADME, tissue-based; set-up: interact cpd dose 1 mM; settings: pH 7.4, 1 min, 0.01 µM; how it was run: as §1
[13] = substrate: NCCc1ccc(O)c(O)c1; assay: cells, lysate or membranes named

Question: With C[n+]1ccc(-c2ccccc2)cc1 as the molecule, how does the Km [1] read?
Answer: Its Km is 17 µM.

Question: How did the Drug uptake (Kidney [2]) turn out when C[N+]1(C)[C@@H]2C[C@@H](OC(=O)C(O)(c3cccs3)c3cccs3)C[C@@H]1[C@H]1O[C@H]12.[Br-] was run?
Answer: Its Drug uptake is 36.7%.

Question: What about the uptake ratio at 1 min, 0.01 µM (Oct2 (Slc22a2) [3]) of the same molecule?
Answer: Its uptake ratio at 1 min, 0.01 µM is 3.

Question: What about the Drug uptake (Kidney [4]) of the same molecule?
Answer: The Drug uptake was 39.8%.

Question: And the Drug uptake (Kidney [5])?
Answer: The Drug uptake was 97.4%.

Question: What about the Drug uptake (Kidney [6]) of the same molecule?
Answer: Its Drug uptake is 104%.

Question: And the Drug uptake (Kidney [7])?
Answer: The Drug uptake was 67.3%.

Question: And the uptake ratio at 1 min, 0.01 µM (Oct1 (Slc22a1))?
Answer: Its uptake ratio at 1 min, 0.01 µM is 8.4.

Question: And the Drug uptake (Kidney [8])?
Answer: The Drug uptake was 25.6%.

Question: What about the uptake ratio at 1 min, 0.01 µM (OCT2 (SLC22A2) [9]) of the same molecule?
Answer: The uptake ratio at 1 min, 0.01 µM was 8.5.

Question: And the Drug uptake (Kidney [10])?
Answer: The Drug uptake was 100%.

Question: And the Drug uptake (Kidney [11])?
Answer: The Drug uptake was 34.9%.

Question: And the Drug uptake (Kidney [12])?
Answer: The Drug uptake was 54.5%.

B1: Solute carrier family 22 member 2 (Rattus norvegicus) (protein)
chain: MSTVDDILEHIGEFHLFQKQTFFLLALLSGAFTPIYVGIVFLGFTPDHHCWSPGAAKLSQRCGWSQAEELNYTVPGLGPSDEASFLSQCMRYEVDWNQSTLDCVDPLSSLAADRNQLPLGPCEHGWVYNTPGSSIVTEFNLVCAHSWMLDLFQSVVNVGFFIGAMMIGYLADRFGRKFCLLVTILINAISGALMAISPNYAWMLVFRFLQGLVSKAGWLIGYILITEFVGLGYRRMVGICYQIAFTVGLLILAGVAYVIPNWRWLQFAVTLPNFCFLLYFWCIPESPRWLISQNKIVKAMKIIKHIAKKNGKSVPVSLQNLTPDEDAGKKLNPSFLDLVRTPQIRKHTLILMYNWFTSSVLYQGLIMHMGLAGDNIYLDFFYSALVEFPAAFIIILTIDRVGRRYPWAVSNMVAGAACLASVFIPDDLQWLKITIACLGRMGITMAYEMVCLVNAELYPTYIRNLGVLVCSSMCDIGGIITPFLVYRLTDIWMEFPLVVFAVVGLVAGALVLLLPETKGKALPETIEDAENMQRPRKKKEKRIYLQVKQADRPLS
Question: How did the Km [13] turn out when B1 was run?
Answer: The Km was 650 µM.
